Screening data (PubChem BioAssay)
Compounds with a hit are over-represented: about 4.1% of the library has one in this group of screens.
KCC2 mod = modulators of human KCC2 chloride dependent transport; 2.2% of 190,000 active; AID 1456; B-score of Tl+ flux slope (higher = more flux/activation; lower = inhibition) at 10 µM; KCC2 cells, thallium flux FluoZin-2 fluorescence;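 active = thallium flux slope and its plate-corrected score both differing from the plate sample mean at a set confidence after two filtering rounds, in either direction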;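 also: slope of fluorescence scaled to starting intensity during 10 to 20 s after thallium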
KCNQ1 inh = blocks the human KCNQ1 potassium channel | CHO-K1 KCNQ1, FluxOR thallium flux fluorescence; hits give high values | B-score at 10 µM | 1.3% of 310,000 active;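 active = compounds whose thallium flux B-score, printed positive for inhibition, exceeds three library SD while starting fluorescence stays within three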;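 also: channel opened by potassium depolarization with thallium stimulus after 20 min compound exposure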
KCNK9 block = human KCNK9 channel inhibition; Q9NPC2; HEK293 KCNK9, FluxOR thallium flux fluorescence; hits give low values; B-score at 10 µM; 1.2% of 310,000 active;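 active = ratio B-score over 3 SD below the library mean, with starting fluorescence within 5 SD of its mean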;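 also: negative B-score means less thallium flux so channel inhibition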
hERG rescue = shields human hERG channel from block by proarrhythmic agents; CHO-hERG, FluxOR thallium flux, dofetilide IC70 present; 0.51% of 310,000 active; Q12809; activation (rescue from dofetilide block), less the hit threshold, % at 10 µM;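 active = activation above the mean of controls blocked by dofetilide plus 5 SD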;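 also: thallium influx through hERG after potassium depolarization seen as dye fluorescence rise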
Target sequence (Q12809 whole entry, looked up): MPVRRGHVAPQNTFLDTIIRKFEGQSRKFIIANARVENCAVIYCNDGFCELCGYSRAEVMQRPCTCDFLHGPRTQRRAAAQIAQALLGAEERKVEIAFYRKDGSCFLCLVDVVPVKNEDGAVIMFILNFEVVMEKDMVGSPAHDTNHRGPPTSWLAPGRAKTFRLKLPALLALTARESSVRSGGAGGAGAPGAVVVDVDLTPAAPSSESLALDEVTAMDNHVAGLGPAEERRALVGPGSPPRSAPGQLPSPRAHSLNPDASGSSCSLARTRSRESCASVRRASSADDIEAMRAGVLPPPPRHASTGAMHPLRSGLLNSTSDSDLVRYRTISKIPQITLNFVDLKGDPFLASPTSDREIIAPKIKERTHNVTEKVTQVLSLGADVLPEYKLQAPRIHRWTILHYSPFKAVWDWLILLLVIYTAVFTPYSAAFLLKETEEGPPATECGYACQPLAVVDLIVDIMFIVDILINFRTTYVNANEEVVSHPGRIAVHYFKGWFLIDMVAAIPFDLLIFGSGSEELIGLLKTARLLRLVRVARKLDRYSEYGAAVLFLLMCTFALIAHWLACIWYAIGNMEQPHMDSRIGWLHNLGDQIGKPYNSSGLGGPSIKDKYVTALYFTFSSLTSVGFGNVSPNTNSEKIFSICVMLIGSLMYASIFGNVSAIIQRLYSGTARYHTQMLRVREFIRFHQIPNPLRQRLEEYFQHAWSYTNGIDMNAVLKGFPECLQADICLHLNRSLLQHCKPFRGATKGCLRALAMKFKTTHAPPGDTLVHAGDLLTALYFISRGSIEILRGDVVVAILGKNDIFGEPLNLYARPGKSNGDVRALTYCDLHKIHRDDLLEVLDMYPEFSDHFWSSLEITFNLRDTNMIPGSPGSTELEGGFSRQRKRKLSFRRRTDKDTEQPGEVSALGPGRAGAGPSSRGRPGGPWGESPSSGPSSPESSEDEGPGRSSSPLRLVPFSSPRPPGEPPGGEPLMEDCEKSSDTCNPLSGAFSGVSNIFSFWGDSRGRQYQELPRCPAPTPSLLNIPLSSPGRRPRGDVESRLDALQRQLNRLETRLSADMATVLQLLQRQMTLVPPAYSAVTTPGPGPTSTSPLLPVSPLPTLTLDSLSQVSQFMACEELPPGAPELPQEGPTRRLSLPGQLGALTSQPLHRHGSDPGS
KCNQ1 pot = potentiates or activates the human KCNQ1 potassium channel. P51787. CHO-K1 KCNQ1, thallium flux FluxOR fluorescence; hits give high values. B-score at 10 µM. 0.35% of 310,000 active;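 active = fluorescence ratio B-score, a plate-corrected score, at least three library SD, with initial intensity B-score within 5 SD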
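System: CHO-K1 cells stably expressing KCNQ1 / Medium: assay buffer for compound exposure, DMSO matched across wells / Reagent: thallium- and potassium-containing depolarizing buffer / Compound: one concentration, matched DMSO / Incubation: 20 min compound pretreatment at room temperature / Measured by: kinetic FluxOR fluorescence, 10 s baseline plus 110 s post-stimulus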
KCNK3 block = human KCNK3 channel inhibition, primary screen. O14649. B-score at 10 µM. AID 602410. 0.84% of 340,000 active. CHO-KCNK3 thallium flux, FluxOR fluorescence; hits give low values;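 active = B-score under library mean minus 4 SD, starting fluorescence ratio at most library mean plus 5 SD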;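 also: more negative B-score means stronger inhibition of thallium flux through KCNK3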
Starred values were filed as active, the others as inactive; i = inactive; · = no result given.

SMILES | KCC2 mod | KCNQ1 inh | KCNK9 block | hERG rescue | KCNQ1 pot | KCNK3 block
COCCN1C(=O)/C(=C/c2ccc(N3CCCC3)cc2C)SC1=S | -5.4* | i | i | -21 | i | i
CCOc1ccc(C2c3[nH]c4ccccc4c3CCN2CCCn2cccn2)cc1 (stereo not given) | · | 6* | i | -11 | i | i
CCOC(=O)Cn1c(-c2ccc(OC)cc2)c(-c2ccc(OC)cc2)nnc1=O | · | i | i | -11 | i | i
COc1cccc(/C=N/Nc2ccc(C(=O)O)cc2)c1O | -0.76 | i | i | 5.5* | i | i
C[C@H]1CN([C@@H](C)CO)C(=O)c2cc(NC(=O)C3CCCCC3)ccc2O[C@H]1CN(C)S(=O)(=O)c1ccccc1 | · | · | · | · | · | i
Cc1sc(NC(=O)c2ccco2)c(C(c2ccccc2)N2CCC(C)CC2)c1C (stereo not given) | 0.66 | i | -7* | -13 | i | i
CCCOC(=O)c1c(NC(=O)C2C3C=CC(C3)C2C(=O)O)sc2c1CCC(C)C2 (stereo not given) | -3.1* | i | i | -24 | i | i
CCN(CC)CC(=O)Nc1ccc2c(c1)Nc1ccccc1CC2 | · | i | i | -2 | 8* | i
NC(=O)CN1CCN(Cc2ccc3c(c2)OCO3)CC1 | · | i | i | -11 | i | i
CCCc1cc(=O)n2[nH]cc(-c3ccc(Cl)cc3)c2n1 | · | i | i | 3 | 10* | i
NC(=O)C1Cc2ccccc2CN1C(=O)c1nn(Cc2ccccc2)c(=O)c2ccccc12 (stereo not given) | · | · | · | · | · | i
CCCCN1C(=O)/C(=C/C=C2\N(C)c3ccccc3C2(C)C)SC1=S | -0.13 | 11* | i | -17 | i | ·
O=C(CN1CCN(c2ccc(Cl)cc2)CC1)Nc1cccc(F)c1 | -0.87 | i | i | -8 | i | i
O=C(NC(=S)NC(c1ccccc1)c1ccncc1)c1ccccc1 (stereo not given) | -2.3 | i | i | -14 | i | i
CCC(C(=O)NC(C)CCc1ccccc1)n1nc(C)n2c(cc3occc32)c1=O (stereo not given) | -5.5* | i | i | -13 | i | i
O=C(Cc1cccc(NC(=O)C2CCN(C(=O)C3CC3)CC2)c1)Nc1cccc(C(=O)N2CCCCC2)c1 | · | · | · | · | · | i
O=C(/C=C/c1ccccc1)NC(=S)NNC(=O)c1ccco1 | 6.4* | i | i | -23 | i | i
O=C(COc1ccccc1)NNC(=S)NC(=O)c1ccc(Cl)cc1Cl | 22* | i | i | -23 | i | ·
COc1ccc([C@@]23Oc4cc(OC)cc(OC)c4[C@]2(O)[C@H](O)[C@H](C(=O)N(C)C)[C@H]3c2ccccc2)cc1 | · | · | · | · | · | i
N#CC/C(N)=N/Nc1nc2ccccc2nc1Cc1ccccc1 | · | i | i | -10 | i | i
NC(=O)N/N=C/c1c(O)ccc2oc3c(c12)CCCC3 | 0.69 | i | i | -14 | i | i
Nc1nc(SCc2ccc(Cl)cc2Cl)n[nH]1 | · | i | i | -8 | i | i
COc1ccccc1CCNC(=O)Nc1cccc([N+](=O)[O-])c1 | -0.22 | 6* | i | -4 | i | i
CCC1Oc2ccccc2N(CC(=O)NCC2CCCO2)C1=O (stereo not given) | · | i | i | -3 | i | i
COc1ccc(-c2nn(-c3ccccc3)cc2/C=N/NC(=O)c2ccc3c(c2)OCO3)cc1 | 0.53 | i | i | -28 | i | ·
SMILES | KCC2 mod | KCNQ1 inh | KCNK9 block | hERG rescue | KCNQ1 pot | KCNK3 block
CCOC(=O)Cc1csc(NC(=S)NC(=O)c2ccccc2Br)n1 | 50* | i | i | 15* | 17* | i
COc1ccccc1CCC(=O)Nc1cccc(S(=O)(=O)N2CCCCCC2)c1 | · | 6* | i | -13 | i | i
Cc1cccc(NC(=O)C2c3ccccc3C(=O)N3CCc4ccccc4C23)n1 (stereo not given) | · | i | -7.4* | -6 | i | i
CS(=O)(=O)/C(C#N)=C\c1cnc(S(=O)(=O)c2ccccc2)s1 | · | i | i | -7 | i | ·
COC(=O)c1ccccc1NC(=O)COC(=O)c1ccccc1N=Nc1ccc(N(C)C)cc1 | -0.74 | i | i | -4 | i | i
COc1cccc(/C=C2/CCC(CN(C)C)C2=O)c1 (stereo not given) | · | · | · | · | · | i
OC1CCC(NC(=S)Nc2ccc(SC(F)F)cc2)CC1 (stereo not given) | -0.0046 | i | i | -6 | i | i
Cc1cc(C)nc(N2CCCC(C(=O)NCc3ccccc3)C2)n1 (stereo not given) | -0.47 | i | i | 5.2* | i | i
N#Cc1ccc(CN2CCN(C(=O)c3ccc(S(=O)(=O)NCc4ccco4)cc3)CC2)cc1 | · | · | · | · | · | i
O=S(=O)(c1ccc(S(=O)(=O)N2CCN(C/C=C/c3ccccc3)CC2)cc1)N1CCCC1 | 0.19 | i | i | -3 | i | i
O=C(O)c1cc(=S)nc[nH]1 | · | · | · | · | · | i
CCOc1ccc(-n2cnc3sc(C)c(C)c3c2=O)cc1 | · | i | i | 5.6* | i | i
CCN(c1ccccc1)S(=O)(=O)c1ccc(NC(=S)NC(=O)c2cccs2)cc1 | 16* | i | i | -2 | i | i
CSc1cccc(NC(N)=O)c1 | -0.23 | i | i | -10 | i | i
COc1ccc(OC)c(C2C3CN(C(C)C)CC=C3C(C#N)=C(N)C2(C#N)C#N)c1 (stereo not given) | · | 6* | i | -13 | i | i
N#Cc1cccc(C#N)c1Oc1ccc(N)cc1 | 0.36 | i | -6.8* | -4 | i | i
O=C(Nc1nnc(-c2ccco2)o1)c1ccc2ccccc2c1 | 38* | i | i | 6.8* | i | i
Cc1cc(C)c(Cc2c(C)nc3c(C(=O)NCc4ccco4)cnn3c2C)c(C)c1 | -1.3 | i | -7.3* | -16 | i | i
COC(=O)c1ccccc1NC(=O)Cn1cnc2c(cnn2-c2ccccc2)c1=O | -0.3 | i | i | 4.8* | i | i
O=C(CN1CCC(NC(=O)Nc2ccc(F)cc2)CC1)Nc1ccccc1[N+](=O)[O-] | · | i | i | -23 | i | i
CCCCC/C=N\NC(=O)Cc1ccc([N+](=O)[O-])cc1 | -0.32 | i | i | -3 | 7* | i
COC(=O)c1ccc(COc2ccccc2/C=C(\C#N)C(=O)Nc2ccc(C)cc2C)cc1 | -0.28 | i | -7.1* | -4 | i | i
Cc1ccc(C2=NNC3(CCOC(C)(C)C3)S2)cc1 (stereo not given) | 25* | i | i | -2 | i | i
CC(=O)c1cccc(NC(=S)N2c3ccccc3CC2C)c1 (stereo not given) | -0.38 | i | i | -17 | i | i
